These results are taken from ChEMBL document CHEMBL4402514, “Norepinephrine-Transporter-Targeted and DNA-Co-Targeted Theranostic Guanidines” (J Med Chem, 2020).

Data set [1] is described as follows: Half life in EMEM medium by HPLC analysis. The class given is physicochemical.
Data set [2] is described as follows: Stability in human SK-N-SH cells assessed as parent compound level after 24 hrs by HPLC analysis. It counts as ADME, cell-based. As to conditions: read-out: Stability. The essentials: (§1)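 The compound was incubated 24 h in cell culture medium without cells or with SK-N-SH cells. Intact compound and 125IUdR catabolite were quantified by radio-HPLC on a C18 column at 0.8 mL/min, with a 0–95% CH3CN gradient over 50 min and 95% for 20 min.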

Data set [3] in a line: Half life in mouse serum by HPLC analysis. The class given is ADME, cell-free. The procedure, abridged:
(§2)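 Radioiodinated guanidines were incubated in mouse, human or pig serum and analyzed by radio-HPLC on a C18 column at 0.8 mL/min. The gradient was 0–95% CH3CN over 50 min, then 95% for 20 min. Intact compound was fitted to monoexponential degradation to give half-life. Values are average ± std err.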

Data set [4] has as its target T1, Sodium-dependent noradrenaline transporter (Homo sapiens, UniProt P23975). The experiment in a line: Substrate activity at NET in human BE(2)-C cells assessed as inhibition of drug uptake by measuring MIBG IC50 incubated for 1 hr in presence of nonradioactive MIBG at 37 degC by filtration based gamma counting method. It counts as cell-based.
In data set [5] the test system is BE(2)-C. The experiment in a line: Antitumor activity against human BE(2)-C cells xenografted with NCR nu/nu mouse assessed as tumor volume at 8.4 +/- 0.3 mBq administered intratumorally after 7 days. The class given is functional. The essentials:
(§3)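 Athymic Ncr nu/nu female and male mice bearing subcutaneous BE(2)-C xenografts were randomized by lottery into untreated control and treatment groups. Treatment was a single intratumor injection of 8.4 ± 0.3 MBq/mouse. Tumor volumes were followed to day 7 (controls) or day 14. Doubling times were calculated from day 0 to 7 and day 0 to 14. Values are average ± std err.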
In general terms: In xenograft studies the graft and the host belong to different species.

A short description of data set [6]: Drug level in tumor of NCR nu/nu mouse xenografted with human BE(2)-C cells at 0.33 +/- 0.05 MBq administered intratumorally after 24 hrs by gamma counting method. The class given is ADME, tissue-based, Neoplasm. The following applies: in vivo, other. The essentials: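 Athymic Ncr nu/nu female and male mice bearing subcutaneous BE(2)-C xenografts received intratumor injections of the 125I agent. Tissues, tumor and blood were collected at 24 h and counted for radioactivity, expressed as %ID/g. Tumor-to-blood ratios were derived.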

Data set [7] has as its target T1, Sodium-dependent noradrenaline transporter. The experiment in a line: Substrate activity at NET in human BE(2)-C cells assessed as inhibition of drug uptake by measuring MIBG IC50 incubated for 1 hr in presence of nonradioactive MIBG by gamma counting method. The class given is cell-based.
Data set [8] deals with SK-N-SH. The experiment in a line: Anticlonogenic activity against human SK-N-SH cells assessed as inhibition of reproductive integrity at 35 kBq/mL after 14 days by crystal violet staining based assay relative to control. The class given is functional. More on the design: scale not given: the % may be the effect or the level left. The essentials:
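SK-N-SH cells exposed to 125I guanidine for 24 h, then harvested, replated at 500 live cells/flask and grown in nonradioactive medium for 14 days (up to 21 days at the highest levels). Colonies were stained with crystal violet and counted. Values are average (n ≥ 3) ± SD.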

Data set [9] is described as follows: Drug level in human SK-N-SH cells DNA at 40 +/- 0.5 kBq/mL after 1 hr and followed by compound washout with non-radioactive medium/PBS and measured immediately by gamma counting method relative to control. The class given is ADME, cell-based. The procedure, abridged: (§4)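 SK-N-SH cells were exposed 1 h to 125I compound (≈39–40 kBq/mL), then washed with nonradioactive medium and PBS. Cells were processed immediately (1 h) or re-incubated in fresh medium for 23 h (24 h). Cytoplasmic, nuclear and DNA fractions were gamma-counted.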

A short description of data set [10]: Half life in human serum by HPLC analysis. It counts as ADME, cell-free. The procedure, abridged: as §2
Data set [11] concerns the target T1, Sodium-dependent noradrenaline transporter. In words: Substrate activity at NET in human SK-N-SH cells assessed as inhibition of drug uptake by measuring MIBG IC50 incubated for 1 hr in presence of nonradioactive MIBG at 37 degC by filtration based gamma counting method. The class given is cell-based. The essentials: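 This was a cell-suspension competition assay. SK-N-SH cells in suspension were incubated with 125I-guanidine and graded nonradioactive MIBG, and uptake was read by filtration and γ-counting. Runs were done at 37 °C, or at 4 °C after cooling the cells on ice. The MIBG IC50 was estimated from the inhibition curves.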

The nature of data set [12]: Stability in human serum assessed as intact compound level after 60 mins by HPLC analysis. The class given is ADME, cell-free. As to conditions: read-out: Stability. The essentials: as §2
Data set [13] deals with BE(2)-C. In words: Antitumor activity against human BE(2)-C cells xenografted with NCR nu/nu mouse assessed as doubling time at 8.4 +/- 0.3 mBq administered intratumorally measured up to 14 days. The class given is functional. The essentials: as §3
A short description of data set [14]: Half life in pig serum by HPLC analysis. The class given is ADME, cell-free, Sus scrofa. The essentials:
as §2

The test system of data set [15] is BE(2)-C. In words: Antitumor activity against human BE(2)-C cells xenografted with NCR nu/nu mouse assessed as doubling time at 8.4 +/- 0.3 mBq administered intratumorally measured up to 7 days (reference value: 2.4 days). The class given is functional. The essentials:
as §3

Data set [16] in a line: Drug level in tumor of NCR nu/nu mouse xenografted with human BE(2)-C cells at 0.83 +/- 0.09 MBq administered intratumorally pretreated with 18 umol of BNPP after 24 hrs by gamma counting analysis. The class given is ADME, tissue-based, Neoplasm. As to conditions: in vivo, other. The essentials: (§5)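 BE(2)-C xenograft-bearing nude mice were pre-injected with the carboxylesterase inhibitor bis-para-nitrophenylphosphate (9 or 18 μmol). They then received intratumor IDG. Tumor %ID/g was determined at 24 h.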

The nature of data set [17]: Drug level in tumor of NCR nu/nu mouse xenografted with human BE(2)-C cells at 0.83 +/- 0.09 MBq administered intratumorally pretreated with 9 umol of BNPP after 24 hrs by gamma counting analysis. It counts as ADME, tissue-based, Neoplasm. As to conditions: in vivo, other. The procedure, abridged: as §5
The nature of data set [18]: Drug uptake in human BE(2)-C cells assessed as level of 125I-incorporation into DNA incubated 1 hr followed by compound washout with non-radioactive medium/PBS and measured after 23 hrs by gamma counting method relative to control. The class given is ADME, cell-based. The essentials:
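BE(2)-C cells were treated with radioiodinated guanidine for 1 h, washed with nonradioactive medium and PBS. They were processed immediately or returned to the incubator for a further 23 h. 125I in the DNA fraction was gamma-counted. Values are average (n ≥ 3) ± SD.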

A short description of data set [19]: Drug level in human SK-N-SH cells DNA at 40 +/- 0.5 kBq/mL after 24 hrs by gamma counting method relative to control. The class given is ADME, cell-based. The essentials:
as §4

Data set [20] is described as follows: Drug uptake in human SK-N-SH cells assessed as level of 125I-incorporation into DNA after 1 hr and followed by compound washout with non-radioactive medium/PBS and measured immediately by gamma counting method relative to control. It counts as ADME, cell-based. The procedure, abridged:
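SK-N-SH cells exposed to the 125I-labelled guanidine for 1 h, then washed with nonradioactive medium and PBS. Cells were either processed at once (1 h) or given fresh nonradioactive medium and returned to the incubator for 23 h (24 h). Subcellular fractions (cytoplasm, DNA) were counted by γ-counter. Values are mean and SD, n ≥ 3.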

The nature of data set [21]: Stability in EMEM medium assessed as intact compound level incubated for 24 hrs by HPLC analysis. As to conditions: read-out: Stability. The class given is physicochemical. The essentials: as §1
Data set [22] deals with T1, Sodium-dependent noradrenaline transporter. In words: Substrate activity at NET in human BE(2)-C cells assessed as inhibition of drug uptake by measuring MIBG IC50 incubated for 1 hr in presence of nonradioactive MIBG at 4 degC by filtration based gamma counting method. It counts as cell-based.

T1 sequence (P23975 whole entry): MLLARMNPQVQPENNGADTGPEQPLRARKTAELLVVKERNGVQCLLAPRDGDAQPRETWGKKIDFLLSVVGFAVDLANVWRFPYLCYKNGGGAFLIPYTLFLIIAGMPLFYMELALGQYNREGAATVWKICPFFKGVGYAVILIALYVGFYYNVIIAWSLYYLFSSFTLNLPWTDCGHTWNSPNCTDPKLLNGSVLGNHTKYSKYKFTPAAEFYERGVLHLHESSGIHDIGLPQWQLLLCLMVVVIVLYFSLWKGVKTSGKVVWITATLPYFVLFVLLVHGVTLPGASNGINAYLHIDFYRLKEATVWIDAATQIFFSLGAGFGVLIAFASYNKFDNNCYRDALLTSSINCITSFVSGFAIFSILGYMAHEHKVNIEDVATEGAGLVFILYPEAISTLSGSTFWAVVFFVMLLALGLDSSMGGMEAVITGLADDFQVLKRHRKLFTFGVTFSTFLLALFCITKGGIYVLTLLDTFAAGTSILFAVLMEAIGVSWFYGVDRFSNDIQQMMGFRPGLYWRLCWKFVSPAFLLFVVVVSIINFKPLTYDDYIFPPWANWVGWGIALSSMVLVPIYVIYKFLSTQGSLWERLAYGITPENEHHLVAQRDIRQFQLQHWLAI

One may read the half-life as the time needed for the level to fall by half in the phase considered. The term IC50 denotes the concentration at which inhibition is half-maximal. Consider `N=C(N)NCCCCCC(=O)O[C@H]1C[C@H](n2cc([125I])c(=O)[nH]c2=O)O[C@@H]1CO`, for which the half-life was 110 h in data set [1], 3.54 min in data set [3], 2.28 h in data set [10] and 3.59 h in [14]. Besides, the values for the remaining at 24 h in [2] and in data set [21] were 33% and 86%, respectively. Besides, the IC50 in data set [4] was found to be 28.7 µM; in [7] it was 8.2 µM; in [11], 35.2 µM; in data set [22], 23.9 µM. The results for the Activity in data set [5] and in [8] were 0.54 cm3 and over 90%, respectively. In addition, the Drug uptake is 3.93 % ID/g in data set [6]; 70 to 80% in [9]; 1.66 % ID/g in data set [16]; 1.63 % ID/g in data set [17]; 99% in data set [18]; over 97% in data set [19]. Further, the Drug uptake in [20] worked out at 81%. Further, the remaining at 1 h in [12] was found to be 62.4%. Moreover, the Time in data set [13] is 5.3 days; in [15], 14.9 days.
